Details in all cases: stereoisomer not certain
For assay [1], the system named is T1, O5AN1.
T1 sequence (whole entry): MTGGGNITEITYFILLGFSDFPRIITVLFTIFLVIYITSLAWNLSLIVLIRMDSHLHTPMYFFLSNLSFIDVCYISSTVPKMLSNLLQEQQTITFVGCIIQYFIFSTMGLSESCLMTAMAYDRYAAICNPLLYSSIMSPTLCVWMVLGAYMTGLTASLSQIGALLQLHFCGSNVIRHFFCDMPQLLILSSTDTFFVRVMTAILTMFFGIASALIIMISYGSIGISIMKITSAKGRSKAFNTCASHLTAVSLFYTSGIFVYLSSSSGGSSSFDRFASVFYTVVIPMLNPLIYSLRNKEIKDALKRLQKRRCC
Summed up: (§1)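 Each receptor–molecule pair is labelled responsive or non-responsive (inactive) according to whether the original authors judged the measured signal statistically different from baseline. The data were taken from the main text and supplementary material of published papers and checked for typos and inconsistencies. Assay methods differed by source, with transient luciferase assays in mammalian cell lines being common.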

In assay [2] the target is T2, OR10A6 (Homo sapiens) (UniProt Q8NH74).
T2 sequence (whole entry): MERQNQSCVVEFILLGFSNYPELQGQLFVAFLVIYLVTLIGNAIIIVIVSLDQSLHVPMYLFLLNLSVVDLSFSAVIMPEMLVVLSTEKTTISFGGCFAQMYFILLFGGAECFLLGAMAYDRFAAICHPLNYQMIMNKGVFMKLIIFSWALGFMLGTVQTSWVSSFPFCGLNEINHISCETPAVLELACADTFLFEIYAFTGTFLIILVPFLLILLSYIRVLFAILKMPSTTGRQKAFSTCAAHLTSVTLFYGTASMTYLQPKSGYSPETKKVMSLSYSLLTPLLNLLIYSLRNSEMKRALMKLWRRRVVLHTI
Summed up: as §1

The target in assay [3] is T3, OR10A2 (Homo sapiens) (UniProt Q9H208).
T3 sequence (whole entry): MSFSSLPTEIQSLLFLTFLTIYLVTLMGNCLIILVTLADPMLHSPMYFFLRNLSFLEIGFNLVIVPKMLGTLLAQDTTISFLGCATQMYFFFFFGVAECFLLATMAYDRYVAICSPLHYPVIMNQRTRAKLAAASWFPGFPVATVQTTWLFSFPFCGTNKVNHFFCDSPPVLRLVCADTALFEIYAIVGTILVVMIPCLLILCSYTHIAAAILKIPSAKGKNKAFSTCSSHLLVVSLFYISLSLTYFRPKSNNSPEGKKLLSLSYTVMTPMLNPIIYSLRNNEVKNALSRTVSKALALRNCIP
Summed up:
as §1

Assay [4] addresses T4, OR10A3 (Homo sapiens) (UniProt P58181).
T4 sequence (whole entry): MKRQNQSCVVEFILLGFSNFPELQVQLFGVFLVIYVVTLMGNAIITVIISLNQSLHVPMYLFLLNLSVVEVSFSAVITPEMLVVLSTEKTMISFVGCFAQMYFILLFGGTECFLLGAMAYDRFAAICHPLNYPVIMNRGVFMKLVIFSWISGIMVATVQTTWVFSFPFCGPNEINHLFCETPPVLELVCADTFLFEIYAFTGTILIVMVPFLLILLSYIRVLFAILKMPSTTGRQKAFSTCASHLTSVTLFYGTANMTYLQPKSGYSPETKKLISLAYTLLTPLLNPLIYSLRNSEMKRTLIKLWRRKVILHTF
Summed up:
as §1

Assay [5] has as its target T5, OR10A4 (Homo sapiens) (UniProt Q9H209).
T5 sequence (whole entry): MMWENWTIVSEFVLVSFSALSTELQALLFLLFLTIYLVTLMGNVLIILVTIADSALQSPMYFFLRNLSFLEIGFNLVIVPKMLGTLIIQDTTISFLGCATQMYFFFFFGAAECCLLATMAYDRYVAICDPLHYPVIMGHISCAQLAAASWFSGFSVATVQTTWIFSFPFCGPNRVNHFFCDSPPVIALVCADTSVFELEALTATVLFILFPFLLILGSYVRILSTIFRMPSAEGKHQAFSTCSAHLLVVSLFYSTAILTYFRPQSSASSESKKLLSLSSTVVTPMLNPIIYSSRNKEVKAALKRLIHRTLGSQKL
Summed up: as §1

The target of assay [6] is T6, OR10A5 (Homo sapiens) (UniProt Q9H207).
T6 sequence (whole entry): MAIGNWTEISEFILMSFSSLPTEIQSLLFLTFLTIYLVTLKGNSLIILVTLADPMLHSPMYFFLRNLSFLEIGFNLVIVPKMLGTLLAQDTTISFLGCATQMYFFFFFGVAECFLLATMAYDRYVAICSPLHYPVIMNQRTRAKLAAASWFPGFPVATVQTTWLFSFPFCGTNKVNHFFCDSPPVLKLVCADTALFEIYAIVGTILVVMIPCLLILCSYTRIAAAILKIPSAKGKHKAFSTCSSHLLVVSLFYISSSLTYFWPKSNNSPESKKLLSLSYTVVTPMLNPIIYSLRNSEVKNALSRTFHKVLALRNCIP
The essentials: as §1

For assay [7], the target named is T7, OR10A7 (Homo sapiens) (UniProt Q8NGE5).
T7 sequence (whole entry): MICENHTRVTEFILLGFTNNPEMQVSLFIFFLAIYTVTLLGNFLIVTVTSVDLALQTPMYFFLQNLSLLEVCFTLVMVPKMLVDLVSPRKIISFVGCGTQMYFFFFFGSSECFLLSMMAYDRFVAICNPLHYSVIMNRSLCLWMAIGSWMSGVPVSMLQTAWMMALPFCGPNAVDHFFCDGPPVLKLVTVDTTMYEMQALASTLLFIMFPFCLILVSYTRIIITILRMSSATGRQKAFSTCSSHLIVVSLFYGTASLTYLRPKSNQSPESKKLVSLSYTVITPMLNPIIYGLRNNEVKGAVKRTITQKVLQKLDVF
The essentials: as §1

Assay [8] concerns the target T8, OR10AD1 (Homo sapiens) (UniProt Q8NGE0).
T8 sequence (whole entry): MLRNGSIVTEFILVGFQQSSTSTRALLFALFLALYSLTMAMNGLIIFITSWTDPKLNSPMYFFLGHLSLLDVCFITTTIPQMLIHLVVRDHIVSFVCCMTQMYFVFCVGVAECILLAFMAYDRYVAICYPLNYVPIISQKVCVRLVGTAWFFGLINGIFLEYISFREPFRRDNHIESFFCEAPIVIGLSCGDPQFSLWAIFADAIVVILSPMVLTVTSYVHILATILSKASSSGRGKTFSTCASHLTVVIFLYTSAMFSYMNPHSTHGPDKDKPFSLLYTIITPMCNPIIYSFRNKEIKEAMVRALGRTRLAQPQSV
Summed up: as §1

Assay [9] has as its target T9, OR10AG1 (Homo sapiens) (UniProt Q8NH19).
T9 sequence (whole entry): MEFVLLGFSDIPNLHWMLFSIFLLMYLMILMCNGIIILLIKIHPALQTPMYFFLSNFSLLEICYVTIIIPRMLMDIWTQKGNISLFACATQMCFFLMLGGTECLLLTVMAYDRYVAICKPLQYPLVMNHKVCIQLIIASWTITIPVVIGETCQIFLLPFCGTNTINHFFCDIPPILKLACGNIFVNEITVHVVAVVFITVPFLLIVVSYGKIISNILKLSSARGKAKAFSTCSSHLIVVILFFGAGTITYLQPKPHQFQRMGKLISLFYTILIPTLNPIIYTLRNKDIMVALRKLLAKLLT
Summed up: as §1

Assay [10] has as its target T10, OR10C1 (Homo sapiens) (UniProt Q96KK4).
T10 sequence (whole entry): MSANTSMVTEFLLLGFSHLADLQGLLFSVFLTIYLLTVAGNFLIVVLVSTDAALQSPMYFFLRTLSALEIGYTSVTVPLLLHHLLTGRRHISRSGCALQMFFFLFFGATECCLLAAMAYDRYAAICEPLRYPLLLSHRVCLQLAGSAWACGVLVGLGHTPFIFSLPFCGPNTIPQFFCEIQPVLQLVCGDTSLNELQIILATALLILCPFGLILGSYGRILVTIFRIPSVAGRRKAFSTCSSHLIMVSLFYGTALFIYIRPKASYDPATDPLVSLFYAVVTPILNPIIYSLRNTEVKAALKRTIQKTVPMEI
The essentials: as §1

Assay [11] addresses T11, OR10D3 (Homo sapiens) (UniProt Q8NH80).
T11 sequence (whole entry): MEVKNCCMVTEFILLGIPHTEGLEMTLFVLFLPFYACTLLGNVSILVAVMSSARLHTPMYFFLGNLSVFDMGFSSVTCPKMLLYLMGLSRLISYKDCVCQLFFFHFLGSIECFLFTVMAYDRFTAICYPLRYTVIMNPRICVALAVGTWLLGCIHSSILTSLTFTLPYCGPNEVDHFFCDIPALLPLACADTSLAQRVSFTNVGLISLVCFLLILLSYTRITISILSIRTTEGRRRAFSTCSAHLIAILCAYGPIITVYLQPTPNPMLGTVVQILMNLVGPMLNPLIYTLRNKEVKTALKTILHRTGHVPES
Summed up: as §1

The structures appear in SMILES notation.
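Further: active if original authors judged signal statistically different from baseline.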

`C1CCCCCCCCCCCCCC1`: the “odorant receptor agonist call” value in [1] was “inactive”.

With `OC1CCCCCCCCCCCCCC1`, in assay [1], the “odorant receptor agonist call” value was “active”.

Turning to `CCC(=O)OCCCc1ccccc1`, in assay [2], the “odorant receptor agonist call” value is “inactive”.

With `CC1CC=CCCCCCCCCC(=O)C1` (centres undefined), in assay [1], the “odorant receptor agonist call” value is “active”.

Regarding `CC(CO)CS` (centres undefined), the “odorant receptor agonist call” value in assay [3], in assay [4], in assay [5], in [6], in assay [2] and in [7] was “inactive” throughout. Besides, the “odorant receptor agonist call” value in assay [8], in assay [9], in assay [10] and in assay [11] was “inactive” each time.

As for `CCC(S)C(C)CO` (centres undefined), the “odorant receptor agonist call” value in assay [3], in assay [4], in [5], in [6], in [2] and in [7] was “inactive” in each case. Further, the “odorant receptor agonist call” value in assay [8], in assay [9], in [10] and in assay [11] was “inactive” throughout.

For the molecule `O=C1CCCCCCC=CCCCCCCC1`, the “odorant receptor agonist call” value in assay [1] was “active”.

On to `CC1C(C)(C)C2=C(C(=O)CCC2)C1(C)C` (centres undefined), for which, in assay [1], the “odorant receptor agonist call” value was “inactive”.

For the molecule `O=C1CCCCCC=CCCCCCCCCO1`, in assay [1], the “odorant receptor agonist call” value was “inactive”.

In the case of `O=C1CCCCCCCCCC1`, the “odorant receptor agonist call” value in assay [1] was “inactive”.

Consider `O=C1CCCC=CCCCCCCCCCC1`, for which the “odorant receptor agonist call” value in assay [1] was “active”.

Source of the values: the M2OR odorant receptor database.
